This is an account of results in ChEMBL document CHEMBL1649151, “Urinary bactericidal activity of Doripenem versus that of levofloxacin in patients with complicated urinary tract infections or pyelonephritis” (Antimicrob Agents Chemother, 2009).

In assay [1] the test system is Escherichia coli. Nature of the assay: Antimicrobial activity against Escherichia coli 1780063 B-A isolated from patient with pyelonephritis assessed as >3-log reduction in urinary bacterial titer after 24 hrs. Format: functional, Urine. In short, it runs like this: (§1)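 Urine was collected before dosing and on day 3 of i.v. therapy (steady state), in 4-h intervals from infusion start (0–4 to 20–24 h), stored at −80°C and sterile filtered. It was serially diluted twofold (1:0 to 1:131,072) in the patient's drug-free pre-dose urine. Microdilution used an inoculum of 1.0 x 10^6–9.5 x 10^6 CFU/ml, incubated 18 h at 37°C, then subcultured 24 h on blood agar. The endpoint was >99.9% kill, reported as reciprocal titer.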

The test system of assay [2] is Escherichia coli. Put plainly: Antimicrobial activity against Escherichia coli 1780063 B-A isolated from patient with pyelonephritis assessed as >3-log reduction in urinary bacterial titer after 16 hrs. Format: functional, Urine. In short, it runs like this:
as §1

In assay [3] the test system is Staphylococcus haemolyticus. Put plainly: Antimicrobial activity against Staphylococcus haemolyticus 1949819 B-M isolated from patient with pyelonephritis assessed as >3-log reduction in urinary bacterial titer after 4 hrs. Format: functional, Urine.
Assay [4] concerns Escherichia coli. Nature of the assay: Antimicrobial activity against Escherichia coli 1949825 B-K isolated from patient with pyelonephritis assessed as >3-log reduction in urinary bacterial titer after 8 hrs. Format: functional, Urine. The method in brief:
(§2)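 Patient urine was collected on day 3 of i.v. therapy (steady state) over 4-h intervals after infusion start, stored at –80°C, and sterile filtered. It was twofold serially diluted (1:0 to 1:131,072) in the patient's own pre-dose drug-free urine, inoculated to 1.0 x 10^6–9.5 x 10^6 CFU/ml, and incubated for 18 h at 37°C. Subcultures were grown on blood agar for 24 h. The UBT is the reciprocal of the highest dilution giving >99.9% kill.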

The subject of assay [5] is Staphylococcus haemolyticus. Nature of the assay: Antimicrobial activity against Staphylococcus haemolyticus 1949819 B-M isolated from patient with pyelonephritis assessed as >3-log reduction in urinary bacterial titer after 20 hrs. Format: functional, Urine.
For assay [6], the system named is Escherichia coli. Put plainly: Antimicrobial activity against Escherichia coli 1949825 B-K isolated from patient with pyelonephritis assessed as >3-log reduction in urinary bacterial titer after 24 hrs. Format: functional, Urine. In short, it runs like this: as §2
Assay [7] deals with Escherichia coli. Put plainly: Antimicrobial activity against Escherichia coli 1821385 B-C isolated from patient with pyelonephritis assessed as >3-log reduction in urinary bacterial titer after 20 hrs. Format: functional, Urine. In short, it runs like this:
(§3)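 Urine was collected on day 3 of i.v. therapy (steady state) over 4-h intervals from infusion start (0–4 to 20–24 h), stored at –80°C and sterile filtered. It was serially diluted twofold (1:0 up to 1:131,072) in the patient's own pre-dose drug-free urine. Microdilution used a final inoculum of 1.0 x 10^6 to 9.5 x 10^6 CFU/ml, incubated 18 h at 37°C in air. 10 µl was subcultured onto 5% blood Columbia agar for 24 h at 37°C. The bactericidal endpoint was >99.9% (>3-log) kill, reported as a reciprocal titer.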

Assay [8] relates to Escherichia coli. Nature of the assay: Antimicrobial activity against Escherichia coli 1949826 B-L isolated from patient with pyelonephritis assessed as >3-log reduction in urinary bacterial titer after 12 hrs. Format: functional, Urine. In short, it runs like this:
as §2

In assay [9] the test system is Escherichia coli. Nature of the assay: Antimicrobial activity against Escherichia coli 1949826 B-L isolated from patient with pyelonephritis assessed as >3-log reduction in urinary bacterial titer after 16 hrs. Format: functional, Urine. In short, it runs like this:
as §2

Assay [10] has as its system Escherichia coli. Nature of the assay: Antimicrobial activity against Escherichia coli 1949825 B-K isolated from patient with pyelonephritis assessed as >3-log reduction in urinary bacterial titer after 4 hrs. Format: functional, Urine. In short, it runs like this:
as §2

The subject of assay [11] is Enterococcus faecalis. Nature of the assay: Antimicrobial activity against Enterococcus faecalis 2215770 B-T isolated from patient with pyelonephritis assessed as >3-log reduction in urinary bacterial titer after 4 hrs. Format: functional, Urine. The method in brief:
as §1

Assay [12] has as its system Pseudomonas aeruginosa. Put plainly: Antimicrobial activity against Pseudomonas aeruginosa 1821383 B-E isolated from patient with pyelonephritis assessed as >3-log reduction in urinary bacterial titer after 12 hrs. Format: functional, Urine.
Assay [13] concerns Pseudomonas aeruginosa. Nature of the assay: Antimicrobial activity against Pseudomonas aeruginosa 2062713 B-Q isolated from patient with pyelonephritis assessed as >3-log reduction in urinary bacterial titer after 12 hrs. Format: functional, Urine.
The subject of assay [14] is Escherichia coli. Put plainly: Antimicrobial activity against Escherichia coli 1780064 A-X isolated from patient with pyelonephritis assessed as >3-log reduction in urinary bacterial titer after 24 hrs. Format: functional, Urine. The method in brief: as §3
The test system of assay [15] is Pseudomonas aeruginosa. Nature of the assay: Antimicrobial activity against Pseudomonas aeruginosa 1821383 B-E isolated from patient with pyelonephritis assessed as >3-log reduction in urinary bacterial titer after 8 hrs. Format: functional, Urine.
Assay [16] deals with Pseudomonas aeruginosa. Nature of the assay: Antimicrobial activity against Pseudomonas aeruginosa 1821383 B-E isolated from patient with pyelonephritis assessed as >3-log reduction in urinary bacterial titer after 24 hrs. Format: functional, Urine.
For assay [17], the system named is Staphylococcus aureus. Put plainly: Antimicrobial activity against Staphylococcus aureus 2215767-9 B-S isolated from patient with pyelonephritis assessed as >3-log reduction in urinary bacterial titer after 24 hrs. Format: functional, Urine.
The subject of assay [18] is Staphylococcus aureus. Nature of the assay: Antimicrobial activity against Staphylococcus aureus 1889640 A-Z isolated from patient with pyelonephritis assessed as >3-log reduction in urinary bacterial titer after 24 hrs. Format: functional, Urine.
The test system of assay [19] is Escherichia coli. Put plainly: Antimicrobial activity against Escherichia coli 1655646 A-Y isolated from patient with pyelonephritis assessed as >3-log reduction in urinary bacterial titer after 20 hrs. Format: functional, Urine. The method in brief: as §1
Assay [20] deals with Staphylococcus epidermidis. Nature of the assay: Antimicrobial activity against Staphylococcus epidermidis 1949822 B-J isolated from patient with pyelonephritis assessed as >3-log reduction in urinary bacterial titer after 20 hrs. Format: functional, Urine.
The subject of assay [21] is Escherichia coli. Put plainly: Antimicrobial activity against Escherichia coli 1780064 A-X isolated from patient with pyelonephritis assessed as >3-log reduction in urinary bacterial titer after 12 hrs. Format: functional, Urine. The method in brief:
as §1

For assay [22], the system named is Pseudomonas aeruginosa. Put plainly: Antimicrobial activity against Pseudomonas aeruginosa 2062713 B-Q isolated from patient with pyelonephritis assessed as >3-log reduction in urinary bacterial titer after 16 hrs. Format: functional, Urine.
Assay [23] relates to Enterococcus faecalis. Put plainly: Antimicrobial activity against Enterococcus faecalis 2297262-10 B-V isolated from patient with pyelonephritis assessed as >3-log reduction in urinary bacterial titer after 12 hrs. Format: functional, Urine. In short, it runs like this:
as §1

Assay [24] relates to Staphylococcus aureus. Nature of the assay: Antimicrobial activity against Staphylococcus aureus 2215767-9 B-S isolated from patient with pyelonephritis by Etest. Format: functional.
For assay [25], the system named is Escherichia coli. Nature of the assay: Antimicrobial activity against Escherichia coli 1821386 B-D isolated from patient with pyelonephritis assessed as >3-log reduction in urinary bacterial titer after 4 hrs. Format: functional, Urine. In short, it runs like this: as §3
The test system of assay [26] is Serratia marcescens. Put plainly: Antimicrobial activity against Serratia marcescens 2297260 B-U isolated from patient with pyelonephritis assessed as >3-log reduction in urinary bacterial titer after 8 hrs. Format: functional, Urine.
In assay [27] the test system is Serratia marcescens. Put plainly: Antimicrobial activity against Serratia marcescens 2297260 B-U isolated from patient with pyelonephritis by Etest. Format: functional.
Assay [28] concerns Enterococcus faecalis. Nature of the assay: Antimicrobial activity against Enterococcus faecalis 2297262-10 B-V isolated from patient with pyelonephritis assessed as >3-log reduction in urinary bacterial titer after 24 hrs. Format: functional, Urine. The method in brief:
as §1

Assay [29] deals with Staphylococcus aureus. Put plainly: Antimicrobial activity against Staphylococcus aureus 1889640 A-Z isolated from patient with pyelonephritis by Etest. Format: functional.
For assay [30], the system named is Staphylococcus aureus. Put plainly: Antimicrobial activity against Staphylococcus aureus 2215767-9 B-S isolated from patient with pyelonephritis assessed as >3-log reduction in urinary bacterial titer after 12 hrs. Format: functional, Urine.
Assay [31] concerns Enterococcus faecalis. Put plainly: Antimicrobial activity against Enterococcus faecalis 2215767-10 B-S isolated from patient with pyelonephritis assessed as >3-log reduction in urinary bacterial titer after 8 hrs. Format: functional, Urine. In short, it runs like this: as §1
Assay [32] deals with Escherichia coli. Put plainly: Antimicrobial activity against Escherichia coli 1655646 A-Y isolated from patient with pyelonephritis assessed as >3-log reduction in urinary bacterial titer after 4 hrs. Format: functional, Urine. In short, it runs like this:
as §1

The test system of assay [33] is Escherichia coli. Put plainly: Antimicrobial activity against Escherichia coli 1821386 B-D isolated from patient with pyelonephritis assessed as >3-log reduction in urinary bacterial titer after 12 hrs. Format: functional, Urine. The method in brief: as §3
Assay [34] deals with Enterococcus faecalis. Nature of the assay: Antimicrobial activity against Enterococcus faecalis 2215767-10 B-S isolated from patient with pyelonephritis assessed as >3-log reduction in urinary bacterial titer after 4 hrs. Format: functional, Urine. In short, it runs like this:
as §1

The structures appear in SMILES notation. Some results are limits rather than exact numbers.

As for `C[C@@H](O)[C@H]1C(=O)N2C(C(=O)O)=C(S[C@@H]3CN[C@H](CNS(N)(=O)=O)C3)[C@H](C)[C@H]12` [DORIPENEM], the urinary bactericidal titer turned out to be 1024 reciprocal titer in [1]; 1024 reciprocal titer in assay [2]; 512 reciprocal titer in assay [3]; 4096 reciprocal titer in assay [4]; 2048 reciprocal titer in assay [5]; 256 reciprocal titer in assay [6]. Moreover, the urinary bactericidal titer stood at 8192 reciprocal titer in assay [7]; 131000 reciprocal titer in assay [8]; 32800 in [9]; 16400 reciprocal titer in assay [10]; 2048 reciprocal titer in assay [11].

As to `C[C@H]1COc2c(N3CCN(C)CC3)c(F)cc3c(=O)c(C(=O)O)cn1c23.C[C@H]1COc2c(N3CCN(C)CC3)c(F)cc3c(=O)c(C(=O)O)cn1c23.O` [LEVOFLOXACIN], the urinary bactericidal titer amounted to 128 reciprocal titer in assay [12]; 4 reciprocal titer in [13]; 128 reciprocal titer in assay [14]; 128 reciprocal titer in [15]; 16 reciprocal titer in [16]; 0 reciprocal titer in [17]. Besides, the urinary bactericidal titer in assay [18] came to 64 reciprocal titer; in assay [19], 1024 reciprocal titer; in [20], 2 reciprocal titer; in assay [21], 256 reciprocal titer; in assay [22], 4 reciprocal titer; in [23] it was 0 reciprocal titer. The urinary bactericidal titer was found to be 2048 reciprocal titer in assay [25]; 256 reciprocal titer in [26]; 1 reciprocal titer in assay [30]; 0 reciprocal titer in assay [31]; 2048 reciprocal titer in assay [32]; 2048 reciprocal titer in [33]. In addition, the MIC in [24] is over 32 µg/mL; in [27], 0.19 µg/mL; in assay [29], 0.06 µg/mL. Moreover, the Time in assay [28] and in assay [34] was 0 h throughout.

By MIC is commonly meant the lowest concentration found to suppress growth.
